Experiments:
[1] = Equilibrium solubility of the crystalline compounds; type: physicochemical; details: 37°C, >24 h, mean ± s.d., n = 3, LLOQ 1 μg/mL
Method in brief: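 Excess crystalline solid (2-3 mg per 1 mL) in water held at 37°C for >24 h. Supernatant cleared by centrifugation at 30,279 × g for ≥20 min, then quantified by HPLC-UV: isocratic C18 column at 50°C, acetonitrile/water 80:20 or 70:30 depending on compound, 1 mL/min, detection at 280 nm, calibration against acetonitrile standards.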

[2] = type: in vivo, rats (male; Sprague-Dawley); details: rat
Method in brief: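 Male Sprague-Dawley rats, lightly isoflurane-anaesthetised, got 250 μL dosing solution intratracheally by catheter to the tracheal bifurcation at 0.067, 0.12 or 0.28 mg/kg. Plasma, lung and, in one study, BAL sampled to 24 or 48 h and assayed by LC-MS. Four-compartment model with central lung fixed at 2 g and BAL plus lung summed. M3 used for <LLOQ data; VPC; apparent parameters scaled to 0.3 kg.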

[3] = Metabolic stability in human liver microsomes; type: in vitro ADME
Method in brief: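 Incubated with 0.5 mg/mL human liver microsomes at 1 μM compound in 100 mM KPO4, pH 7.4, started with 1 mM NADPH. Aliquots at 0, 5, 10, 20, 40 and 60 min quenched in cold acetonitrile. Parent remaining measured by LC-MS/MS.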

[4] = intratracheal, apparent parameter of final model, scaled to 0.3 kg
[5] = intratracheal, final model, scaled to 0.3 kg
[6] = from human liver microsomes data

- Solubility in water [1]: <LLOQ
- Time of distribution equilibrium (lung, BAL, plasma) ([2]; intratracheal 0.067 mg/kg): 2 h
- CLC, clearance central [2, 4]: 0.0745 L/h
- CLLP, clearance lung to plasma [2, 4]: 0.0175 L/h
- VC, volume of distribution central [2, 4]: 0.0855 L
- FBAL, fraction in BAL ([2]; intratracheal, final model (Table 5)): 0.980%
- QL, intercompartmental clearance lung [2, 5]: 0.00596 L/h
- VLP, volume of distribution deep lung [2, 5]: 0.0582 L
- CLH (hepatic clearance) [3, 6]: 747.9 mL/min
- EH (hepatic extraction ratio) [3, 6]: 0.50
- CLint (intrinsic clearance) ([3]; human liver microsomes, 1 μM compound): 1491.7 mL/min
- half-life at 1 μM ([3]; human, liver microsomes, pH 7.4): 54.4 min
Structure (SMILES): CCCCCCCCCc1nc2cc(Cl)ccc2c(=O)n1N [SEN001, 3-amino-7-chloro-2-nonylquinazolin-4(3H)-one]
